Assay [1] concerns Mycobacterium tuberculosis. Description: Antimycobacterial activity against Mycobacterium bovis BCG assessed as clolony forming unit at 125 ug/ml after 21 days in presence of sucrose. The class given is functional, variant bovis BCG. The procedure, abridged:
(§1)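 M. bovis BCG exposed to agent, with or without sucrose or 2.5% dextran, in log-phase and stationary-phase cultures. Bactericidal activity read as viable count (log CFU/ml) at day 7 and day 21. Values given as means ± SD.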

Assay [2] relates to Mycobacterium tuberculosis. Description: Antimycobacterial activity against Mycobacterium bovis BCG assessed as clolony forming unit at 125 ug/ml after 7 days in presence of sucrose. The assay is classed as functional, variant bovis BCG. Summed up: as §1
The subject of assay [3] is Mycobacterium tuberculosis. Description: Antimycobacterial activity against Mycobacterium bovis BCG assessed as clolony forming unit at 125 ug/ml after 21 days in presence of destrin. The class given is functional, variant bovis BCG. The procedure, abridged: as §1
Assay [4] concerns Mycobacterium tuberculosis. Description: Antimycobacterial activity against Mycobacterium bovis BCG carrying pMV261::ethR. The class given is functional. To be noted: Mycobacterium tuberculosis variant bovis BCG. Summed up:
(§2)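 MIC by agar method on 7H11 supplemented with OADC. M. bovis BCG carried empty pMV261, or pMV261 overexpressing EthA or EthR from the constitutive hsp60 promoter. Results reported as MIC ranges in µg/ml.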

Assay [5] concerns Mycobacterium tuberculosis. Description: Antimycobacterial activity against Mycobacterium bovis BCG assessed as clolony forming unit at 125 ug/ml after 21 days. The assay is classed as functional, variant bovis BCG. Summed up:
as §1

The subject of assay [6] is Mycobacterium tuberculosis. Description: Antimycobacterial activity against Mycobacterium bovis BCG assessed as clolony forming unit at 125 ug/ml after 7 days in presence of dextrin. The class given is functional, variant bovis BCG. Summed up: as §1
In assay [7] the test system is Mycobacterium tuberculosis. Description: Antimycobacterial activity against Mycobacterium bovis BCG assessed as clolony forming unit at 125 ug/ml after 7 days. The assay is classed as functional, variant bovis BCG. The procedure, abridged: as §1
The subject of assay [8] is Mycobacterium tuberculosis. Description: Antimycobacterial activity against Mycobacterium bovis BCG carrying pMV261::ethA. The assay is classed as functional. Conditions: Mycobacterium tuberculosis variant bovis BCG. The procedure, abridged:
as §2

Assay [9] has as its system Mycobacterium tuberculosis. Description: Antimycobacterial activity against Mycobacterium bovis BCG carrying pMV261. The class given is functional. Conditions: Mycobacterium tuberculosis variant bovis BCG. Summed up:
as §2

For assay [10], the system named is Mycobacterium tuberculosis. Description: Antimycobacterial activity against Mycobacterium bovis BCG assessed as clolony forming unit at 313 ug/ml after 21 days. The class given is functional, variant bovis BCG. Summed up: as §1
The test system of assay [11] is Mycobacterium tuberculosis. Description: Antimycobacterial activity against Mycobacterium bovis BCG assessed as clolony forming unit at 313 ug/ml after 7 days. The class given is functional, variant bovis BCG. Summed up: as §1
Assay [12] relates to Mycobacterium tuberculosis. Description: Antimycobacterial activity against Mycobacterium bovis BCG assessed as clolony forming unit at 313 ug/ml after 21 days in presence of destrin. The assay is classed as functional, variant bovis BCG. Summed up:
as §1

In assay [13] the test system is Mycobacterium tuberculosis. Description: Antimycobacterial activity against Mycobacterium bovis BCG assessed as clolony forming unit at 313 ug/ml after 21 days in presence of sucrose. The class given is functional, variant bovis BCG. The procedure, abridged: as §1
Assay [14] relates to Mycobacterium tuberculosis. Description: Antimycobacterial activity against Mycobacterium bovis BCG assessed as clolony forming unit at 313 ug/ml after 7 days in presence of dextrin. The class given is functional, variant bovis BCG. Summed up: as §1
For assay [15], the system named is Mycobacterium tuberculosis. Description: Antimycobacterial activity against Mycobacterium bovis BCG assessed as clolony forming unit at 313 ug/ml after 7 days in presence of sucrose. The class given is functional, variant bovis BCG. The procedure, abridged:
as §1

The subject of assay [16] is Mycobacterium tuberculosis. Description: Antimycobacterial activity against Mycobacterium bovis BCG assessed as clolony forming unit at 4 ug/ml after 7 days. The class given is functional, variant bovis BCG. The procedure, abridged: as §1
The subject of assay [17] is Mycobacterium tuberculosis. Description: Antimycobacterial activity against Mycobacterium bovis BCG assessed as clolony forming unit at 4 ug/ml after 21 days. The assay is classed as functional, variant bovis BCG. The procedure, abridged:
as §1

In assay [18] the test system is Mycobacterium tuberculosis. Description: Antimycobacterial activity against Mycobacterium bovis BCG assessed as clolony forming unit at 4 ug/ml after 21 days in presence of sucrose. The class given is functional, variant bovis BCG. The procedure, abridged: as §1
The test system of assay [19] is Mycobacterium tuberculosis. Description: Antimycobacterial activity against Mycobacterium bovis BCG assessed as clolony forming unit at 4 ug/ml after 7 days in presence of sucrose. The assay is classed as functional, variant bovis BCG. Summed up:
as §1

Assay [20] relates to Mycobacterium tuberculosis. Description: Antimycobacterial activity against Mycobacterium bovis BCG assessed as clolony forming unit at 4 ug/ml after 7 days in presence of dextrin. The class given is functional, variant bovis BCG. The procedure, abridged:
as §1

For assay [21], the system named is Mycobacterium tuberculosis. Description: Antimycobacterial activity against Mycobacterium bovis BCG assessed as clolony forming unit at 4 ug/ml after 21 days in presence of destrin. The assay is classed as functional, variant bovis BCG. The procedure, abridged: as §1

Converted amounts (≈) assume the structure as drawn.

The MIC is the lowest concentration that inhibits growth of the organism. In the case of `CC(=O)N[C@@H]1[C@@H](O)[C@H](O)[C@@H](CO)O[C@H]1SC(=S)N1CCCC1`, the log10CFU/ml in [1] is listed as 5.76; in assay [2], 6.25; in assay [3], 5.79; in [5], 4.43; in [6] it was 6.07; in assay [7], 4.55. In addition, the MIC in assay [4], in assay [8] and in [9] was 1 µg/mL (≈ 2.85 µM) each time.

`CC(=O)N[C@@H]1[C@@H](O)[C@H](O)[C@@H](CO)O[C@H]1SC(=S)N(C)C`: the log10CFU/ml is reported as 5.2 in [10]; 5.91 in [11]; 5.91 in assay [12]; 5.78 in [13]; 6.44 in assay [14]; 6.41 in [15]. In addition, the MIC in assay [4], in assay [8] and in assay [9] was 10 µg/mL (≈ 30.8 µM) throughout.

Turning to `CCc1cc(C(N)=S)ccn1` [ETHIONAMIDE], the MIC in [4] stood at 10 µg/mL (≈ 60.2 µM); in assay [8], 0.5 µg/mL (≈ 3.01 µM); in [9], 1 µg/mL (≈ 6.02 µM).

In the case of `N.S=C(S)N1CCCC1` [PYRROLIDINE DITHIOCARBAMIC ACID, AMMONIUM SALT], the log10CFU/ml was determined as 4.65 in assay [16]; 4.41 in assay [17]; 5.56 in assay [18]; 6.05 in assay [19]; 6.93 in assay [20]; 5.56 in assay [21]. The minimal inhibitory concentration (MIC) in assay [4] is 0.25 µg/mL; in assay [8], 0.5 µg/mL; in assay [9], 0.5 µg/mL.
